From paper PMC2899701 (Lipids, 2009)
Values after ≈ are worked out from the molar mass of the structure shown. Read-outs that look alike come from different tables or passages of the source.

Assays:
[1] = tested on: L. donovani promastigotes; settings: at levels of 100 μg/mL; cited from earlier work
[2] = tested on: Murine macrophages (RAW 264.7); assay: Toxicity to murine macrophages; type: cell-based; settings: for IC50: RAW264.7, 48 h, read-out: Murine macrophages IC50; for Murine macrophages IC50: RAW 264.7, 48 h incubation, alamarBlue
How it was run: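 RAW 264.7 murine macrophages grown at 37 °C in RPMI 1640 with 10% FCS, penicillin (50 U/ml) and streptomycin (50 µg/ml). Cells exposed 48 h to a range of test compound concentrations (0.3 to 100 µg/ml, DMSO vehicle). Viability read with alamarBlue dye per manufacturer's protocol; IC50 derived from concentration series.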

[3] = tested on: L. donovani promastigotes; type: cell-based, Leishmania donovani (MHOM/ET67/L82 strain); settings: for Therapeutic index IC50/EC50: IC50 murine macrophages / EC50 L. donovani promastigotes; for EC50: 48 h, read-out: L. donovani promastigotes EC50; for L. donovani promastigotes EC50: 48 h incubation, fatty acids in DMSO 0.6 to 25 μg/ml; for Effectiveness towards L. donovani (in words): promastigotes
How it was run: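 L. donovani MHOM/ET67/L82 promastigotes propagated in defined medium 199 with 10% heat-inactivated FCS, penicillin (50 U/ml) and streptomycin (50 µg/ml). Cultures given test fatty acids in DMSO over 0.6 to 25 µg/ml for 48 h. Cell population counted by Coulter counter; IC50/EC50 derived from the concentration series.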

[4] = target: leishmania DNA topoisomerase IB (LdTopIB) (Leishmania donovani, UniProt A0A3Q8IHS4+Q8WQM6); assay: DNA relaxation assay with recombinant LdTopIB; type: biochemical; settings: concentrations as high as 1mM (gel not shown)
[5] = tested on: L. donovani promastigotes; settings: cited from earlier work

In the case of CCCCCCCCCCCCCCCC(=O)O [n-hexadecanoic acids, n-hexadecanoic acid], the “Inhibition of the motility of L. donovani promastigotes (in words)” value (shortened to “Inhibition of the motility … (in words)”) [1] is given as “inhibited the motility”.

In the case of CCCCCCCCCCCCCC#CCCCCC(=O)O [Compound 1b, 6-Icosynoic acid], the IC50 ([2]; Mus musculus) is reported as 5.35 ± 2.14 µg/mL (≈ 17.3 µM), the “Therapeutic index IC50/EC50” value [3] is reported as 4.82 and the EC50 ([3]; Leishmania donovani) is reported as 1.11 ± 0.28 µg/mL (≈ 3.6 µM).

For CCCCCCCCCCCCCCCCCCCC(=O)O [Icosanoic (20:0), n-icosanoic acid], the “Murine macrophages IC50” value [2] was 21.93 ± 2.61 µg/mL, the “L. donovani promastigotes EC50” value [3] was > 25 µg/mL and the “Effectiveness towards L. donovani (in words)” value [3] was “not effective”. The “Inhibition of the LdTOPIB enzyme (in words)” value [4] was “did not inhibit the enzyme”.

In the case of CCCCCCCCCCCCCCCCOP(=O)([O-])OCC[N+](C)(C)C [miltefosine], the EC50 ([2]; Mus musculus, RAW264.7, read-out: EC50 against murine macrophages) is reported as 1950 nM and the IC50 ([3]; Leishmania donovani, read-out: IC50 against L. donovani) is reported as 790 nM.

In the case of CCCCCCCCCCC#CCCCCC(=O)O [Compound 1a, 6-Heptadecynoic acid], the IC50 ([2]; Mus musculus) is reported as 5.66 ± 0.92 µg/mL (≈ 21.2 µM), the “Therapeutic index IC50/EC50” value [3] is reported as 0.85 and the EC50 ([3]; Leishmania donovani) is reported as 6.67 ± 1.42 µg/mL (≈ 25 µM).

In the case of CCCCCCCCCCCCC/C=C\CCCCC(=O)O [Compound 6b, (6Z)-Icosenoic acid], the “Murine macrophages IC50” value [2] is reported as 28.20 ± 7.54 µg/mL, the “L. donovani promastigotes EC50” value [3] is reported as 5.67 ± 1.07 µg/mL and the “L. donovani promastigotes EC50” value ([3]; listed as (6Z)-icosenoic acid) is reported as 5 to 6 µg/mL. The “Therapeutic index IC50/EC50” value [3] was 4.97.

With CCCCCCCCCCCCCCCCC(=O)O [Heptadecanoic (17:0), n-heptadecanoic acid] the “Murine macrophages IC50” value [2] was 14.18 ± 7.48 µg/mL, the “L. donovani promastigotes EC50” value [3] was > 25 µg/mL and the “Effectiveness towards L. donovani (in words)” value [3] was “not effective”. The “Inhibition of the LdTOPIB enzyme (in words)” value [4] was “did not inhibit the enzyme”.

In the case of CCCCCCCCCCCC(=O)O [n-dodecanoic, n-dodecanoic acid], the “Inhibition of the motility … (in words)” value [1] is listed as “inhibited the motility”.

In the case of CCCCCCCCCC(=O)O [n-Decanoic acid], the “Inhibition of the motility … (in words)” value [1] is given as “inhibited the motility” and the “MIC against L. donovani promastigotes” value [5] is given as 1390 µM (≈ 239 µg/mL).

In the case of CCCCCCCCCCCCCCCCCC(=O)O [octadecanoic acid], the “MIC against L. donovani promastigotes” value [5] is listed as 180 µM (≈ 51.2 µg/mL).

In the case of CCCCCCCCCC/C=C\CCCCC(=O)O [Compound 6a, (6Z)-Heptadecenoic acid], the “Murine macrophages IC50” value [2] is reported as 11.86 ± 1.63 µg/mL and the “L. donovani promastigotes EC50” value [3] is reported as > 25 µg/mL.

For CCCCCCCC/C=C\CCCCCCCC(=O)O [oleic acid], the “Inhibition of the motility … (in words)” value [1] is listed as “had no effect” and the “MIC against L. donovani promastigotes” value [5] is listed as 90 µM (≈ 25.4 µg/mL).
